Screening results from PubChem BioAssay.
Hits are enriched below; roughly 0.72% of the tested compounds scored in any of these assays.
PolyA inhibitor – polyadenylation inhibitors in yeast reporter cells, primary screen, luminescence, S. cerevisiae. S. cerevisiae SKY197-pL101 polyadenylation reporter, beta-gal luminescence; efflux-impaired pdr1/pdr3 knockout yeast; score 100 = 6 SD above DMSO. 300,000 compounds, 0.02% hits. AID 1875, 2009. activity score, % at 12 µM;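 active means lowest replicate activity score at least 50, where 100 means six control SD above control mean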;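 further: yeast exposed to compound for 9 h at 30 °C; higher score means more reporter readthrough which indicates perturbed polyadenylation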
AI-2 QS mod – Vibrio harveyi AI-2 quorum sensing modulators, primary screen, JMH597 strain, luminescence/OD600 ratio; 300,000 compounds, 0.4% hits; activity change, % at 7.5 µM; Vibrio harveyi JMH597 AI-2 luminescence/OD600 ratio, 9 h; stronger effect = lower value; strain lacks LuxN and CqsS sensors; 0 = neutral-control median; in the data active means activity change below about -75%, passing the limit was not always enough;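 further: luminescence divided by OD600 gain over 9 h not by final OD600 alone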
GSK3 alpha inh – blockers of GSK3A enzyme activity – biochemical, luminescence, cell-free homogeneous, HTS, primary screen. Glycogen synthase kinase-3 alpha (Homo sapiens), P49840. GSK-3 alpha kinase, ADP-Glo luminescence, 60 min. inhibition, % at 10 µM. 320,000 compounds, 0.1% hits. AID 2650, 2010;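 active means more than half of replicates show inhibition above 20%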;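 further: GST-tagged GSK-3 alpha with peptide substrate and 25 µM ATP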
Target sequence (P49840 whole entry, looked up): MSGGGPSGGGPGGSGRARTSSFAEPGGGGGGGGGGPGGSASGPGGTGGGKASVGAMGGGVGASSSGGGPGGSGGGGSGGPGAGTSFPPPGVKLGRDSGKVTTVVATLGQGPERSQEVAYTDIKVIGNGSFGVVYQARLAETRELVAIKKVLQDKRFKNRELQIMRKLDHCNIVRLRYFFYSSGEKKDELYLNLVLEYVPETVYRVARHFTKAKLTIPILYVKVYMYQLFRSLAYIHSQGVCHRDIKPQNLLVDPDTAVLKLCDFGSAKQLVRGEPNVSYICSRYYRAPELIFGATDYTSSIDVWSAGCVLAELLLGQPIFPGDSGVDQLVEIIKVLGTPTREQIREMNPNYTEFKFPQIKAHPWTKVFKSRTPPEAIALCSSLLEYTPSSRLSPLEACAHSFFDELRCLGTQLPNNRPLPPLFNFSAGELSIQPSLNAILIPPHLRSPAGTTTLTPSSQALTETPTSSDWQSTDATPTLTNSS
Yeast superoxide – reduction of superoxide in aged yeast, primary screen, HTS | S. cerevisiae aged cells, superoxide DHE fluorescence; stronger effect = lower value | 330,000 compounds, 0.18% hits | superoxide response (% of plate mean), % at 10 µM;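 active means superoxide response under a set limit, about three screen SD below normal, cut at about 65% in these data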;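 further: yeast aged for seven days with compound at 30 °C before DHE staining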
STK33 inh – inhibitors of purified STK33 kinase, primary screen, biochemical, ADP-Glo luminescence, homogeneous, cell-free. Serine/threonine-protein kinase 33 (Homo sapiens), Q9BYT3. MBP phosphorylation. inhibition, % at 10 µM. 320,000 compounds, 0.073% hits. AID 2661, 2010;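 active means inhibition at or above 25%, using the most active replicate where run in duplicate; inactive means inhibition below 25%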
GSK3beta inhib – human GSK3beta kinase inhibitors, primary screen, biochemical, cell-free homogeneous, HTS | Glycogen synthase kinase-3 beta (Homo sapiens), P49841 | GST-GSK3beta kinase, ADP-Glo luminescence, 60 min; stronger effect = lower value | activity score (negative = inhibition), % at 10 µM | 300,000 compounds, 0.038% hits | AID 2097, 2009;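 active means more than half of replicate wells score below -50%, meaning over 50% inhibition versus plate controls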
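Test system: GST-tagged human GSK3beta kinase, cell-free; evaluation: activity score scaled between in-plate DMSO and GW8510 controls; measured by: ADP-Glo luminescence; incubation: 60 min reaction, RT; benchmarks: DMSO and 20 µM GW8510; reagent: peptide substrate plus 25 µM ATP (final); medium: Tris/MgCl2 kinase buffer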
Superoxide pick – superoxide lowering in aged yeast cells, confirmation, cherry picked compounds. superoxide response (% of plate), % at 10 µM. S. cerevisiae aging, superoxide DHE fluorescence; stronger effect = lower value. shares compounds with Yeast superoxide. 850 compounds, 1% hits. AID 434994, 2010;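 active means superoxide signal below 65% of the plate average of sample wells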;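 further: cells aged with compound for 7 days at 30 degrees C before staining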
DHE counter – DHE quenching or ROS scavenging interference in aged yeast, artefact control for yeast caloric restriction mimetic project, S. cerevisiae BY4741, flow cytometry; shares compounds with Yeast superoxide; DHE fluorescence; stronger effect = lower value; fluorescence response, % at 10 µM; 850 tested, under 10 active; AID 435000, 2010;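 active means fluorescence response below 15%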
Hits are given with their value; i = inactive; nt = no result given.

SMILES | PolyA inhibitor | AI-2 QS mod | GSK3 alpha inh | Yeast superoxide | STK33 inh | GSK3beta inhib | Superoxide pick | DHE counter
CCN(CC)C(=O)CCn1nc(-c2ccc(C)cc2)c2ccccc2c1=O | i | i | i | 37 | i | i | i | i
c1ccc(-c2cccc(-c3ccccn3)n2)nc1 | i | -89 | i | 63 | i | i | i | i
CC[C@H](C)[C@H](NC(N)=O)C(=O)Nc1ccccc1F | i | i | i | i | i | i | nt | nt
OCCOCCn1c2ccccc2c2ccccc21 | i | i | i | i | i | i | i | i
Nc1nc(SCc2ccc(Cl)c(Cl)c2)n[nH]1 | i | i | i | i | i | i | nt | nt
Cc1cccc(NC(=O)CSc2n[nH]c(-c3ccncc3)n2)c1C | i | i | i | i | i | i | nt | nt
COc1cc(/C=N/NC(N)=O)ccc1OCC(=O)Nc1cc(C)c(C)cc1Br | i | i | i | i | nt | i | nt | nt
CNC(=O)Cn1nc(C)c2ccccc2c1=O | i | i | i | i | i | i | nt | nt
CN(C)C(=O)Nc1ccccc1 | i | i | i | i | i | i | nt | nt
Cc1nn(CC(=O)Nc2ccc3c(c2)oc2ccccc23)c(=O)c2ccccc12 | i | i | i | i | i | i | nt | nt
Nc1nc(SCc2ccc(Br)cc2)n[nH]1 | i | i | i | 49 | i | i | i | i
Cn1c(=S)[nH]c(=O)c2ncc(=O)[nH]c21 | i | i | nt | 63 | i | i | i | i
CC(C)(C)NC(=O)c1cccc2c1-c1ccccc1C2=O | i | i | i | 42 | i | i | i | i
CCc1nc(SCC(=O)Nc2ccccc2Cl)n[nH]1 | i | nt | i | i | i | nt | nt | nt
COc1ccc(Cl)cc1S(=O)(=O)N1CCCC1=O | i | i | i | i | i | i | i | i
CN(C)c1ccc(/C=C(/NC(=O)c2ccccc2Cl)C(=O)NCCN2CCOCC2)cc1 | i | i | i | i | i | i | nt | nt
O=C(CNc1ccccc1)Nc1cccc2ccccc12 | i | i | i | i | i | i | nt | nt
CC(C#N)(Cc1ccccc1)Nc1ccccc1 (stereo not given) | i | i | i | i | i | i | nt | nt
CC(C)(C)c1ccc(CNC(=O)c2ccc3c(c2)NC(=O)CO3)cc1 | i | i | i | i | i | i | nt | nt
O=C(NC(=S)NNC(=O)c1ccccc1O)c1ccco1 | i | i | i | 57 | i | i | i | i
Cc1cccc(C)c1NC(=O)C1CCN(S(C)(=O)=O)CC1 | i | i | i | i | i | i | nt | nt
CC(=O)Nc1ccc(S(=O)(=O)N(C)c2ccccc2)cc1 | i | i | i | i | i | i | i | i
CC(=O)Nc1ccccc1C(=O)N1CCN(Cc2ccc3c(c2)OCO3)CC1 | i | i | i | i | i | i | nt | nt
CN1CC(=O)Nc2ccc(Br)cc2C1=O | i | i | i | 65 | i | i | i | i
O=C(Cc1ccccc1)NCc1ccncc1 | i | i | i | 57 | i | i | i | i
SMILES | PolyA inhibitor | AI-2 QS mod | GSK3 alpha inh | Yeast superoxide | STK33 inh | GSK3beta inhib | Superoxide pick | DHE counter
Cc1nnc(SCc2ccc(Cl)c(Cl)c2)s1 | i | i | i | 60 | i | i | i | i
CCc1nonc1NC(=O)c1oc2c(C)c(C)ccc2c1C | i | i | nt | 43 | nt | i | i | i
CCN(CC)C(=O)c1ccc2nc(-c3ccccc3)c(-c3ccccc3)nc2c1 | i | i | i | i | i | i | nt | nt
CCCCCc1ccc(OCCCC[n+]2ccc(C)cc2)c(CCCCC)c1 | i | i | i | i | i | i | i | i
Cc1ccc(C(=O)O)cc1S(=O)(=O)N1CCCC1 | i | i | i | i | i | i | i | i
CCN(CC)S(=O)(=O)N1CCC(C(=O)NC2CCCC2)CC1 | i | i | i | 64 | i | i | i | i
NS(=O)(=O)c1ccc(CCNC(=O)CCCOc2ccccc2)cc1 | i | i | i | i | i | i | nt | nt
CN(c1ccccc1)S(=O)(=O)c1ccccc1Br | nt | nt | i | i | i | nt | i | i
COc1ccc(S(=O)(=O)N2CC=C(C(=O)NC3CCCC3)CC2)cc1 | i | i | i | 63 | i | i | i | i
Cc1ncc([N+](=O)[O-])n1CC(=O)Nc1ccc(F)c(F)c1 | i | i | i | 53 | i | i | i | i
Fc1ccc(-c2nnc(CSc3nnc(-c4cccs4)o3)o2)cc1 | i | i | i | i | i | i | nt | nt
Cc1ccc(C(=O)NCc2ccc3c(c2)CCO3)cc1C | i | i | i | i | i | i | nt | nt
COc1ccccc1NC(=O)CCSc1nc(C)cs1 | i | i | i | i | i | i | nt | nt
Cc1nn(CC(=O)Nc2nnc(CC(=O)N3CCCC3)s2)c(=O)c2ccccc12 | i | i | i | i | i | i | nt | nt
O=C(CNC(=O)c1ccc(Br)o1)NCc1ccccc1Cl | i | i | nt | i | i | i | nt | nt
COc1ccc(C(=O)N2CCN(c3ccc(C)cc3)CC2)cc1OC | i | i | i | i | i | i | i | i
CCN1CCc2nc(N)sc2C1 | i | i | i | 65 | i | i | i | i
Cc1ccc(-c2cnc3n2CCCCC3)cc1 | i | i | i | i | i | i | nt | nt
CCC(C)(C)c1ccc(OCCCC[n+]2ccccc2)c(C(C)(C)CC)c1 | nt | i | i | i | i | i | i | i
O=C(CN1C(=O)c2ccccc2C1=O)Nc1ccccc1 | i | i | i | i | i | i | nt | nt
COC(=O)c1cc(S(=O)(=O)N2CCCC2=O)c(Cl)cc1Cl | i | i | i | i | i | i | nt | nt
CC(C)N1C(=O)C2(OCCCO2)c2cc(Br)ccc21 | i | i | i | 60 | i | i | i | i
COc1ccc(N2CCN(C(=O)c3cccnc3)CC2)c([N+](=O)[O-])c1 | i | i | i | i | i | i | i | i
Cc1ccc(C(=O)Nc2nc(-c3ccccn3)cs2)s1 | nt | nt | i | i | i | nt | nt | nt
CCOc1ccc(CCNC(=O)c2cccc(C#N)c2)cc1OCC | i | i | i | i | i | i | nt | nt
COC(=O)CC/C(O)=C1\C(=O)CC(C)(C)CC1=NCCc1nc2ccccc2[nH]1 | i | i | i | i | i | i | nt | nt
COC(=O)CSc1nc(C)c2c(n1)CCCC2 | i | i | i | i | i | i | nt | nt
